Source: PubChem BioAssay
Shown are actives, neighbours in structure and some others; about 2.7% of the full set was active somewhere.
Yeast growth inh – reduces growth of yeast BB579 in restrictive medium | S. cerevisiae BB579 growth, OD615, 48 h | AID 804 | inhibition, % at 10 µM | hit rate 0.51% among 140,000;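 active = inhibition above a set limit, 3 SD over the mean compound inhibition, cut at about 44% in these data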
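Test system: Saccharomyces cerevisiae DeaD strain BB579, replicative lifespan model yeast | Buffer or medium: Restrictive CSMM-D medium | Doses: One dose, 10 µM compound with 0.25% DMSO | Incubation: 48 h exposure, 30 °C | Detection: Culture absorbance at 615 nm | Control set: Amphotericin B at 10 µg/mL as positive control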
RAM network inh – yeast RAM network inhibition; AID 868; S. cerevisiae dse1pr::URA3 reporter, 5-FOA growth OD615, 2 d; analog-sensitive cbk1-as2 kinase mutant strain; hit rate 1.8% among 190,000; inhibition, % at 50 µM;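 active = inhibition above a set limit, 3 SD over mean compound inhibition, cut at about 8.4% in these data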;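 also: 0% = DMSO-only wells with no growth and 100% = 10 µM 1-NA-PP1 full growth; inhibition rescues growth on 5-FOA so higher OD means more RAM inhibition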
Yeast life ext – extends the lifespan of yeast; S. cerevisiae growth with nicotinamide, OD615; deaD strain in restrictive glucose medium; inhibition of the nicotinamide effect, % at 10 µM; AID 775; hit rate 0.68% among 130,000;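 active = inhibition above a set limit, placed 3 SD over the median of all compounds, cut at about 26% in these data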;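 also: 0% = nicotinamide-treated wells and 100% = cells grown without nicotinamide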
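assay system = DeaD-strain S. cerevisiae | buffer or medium = restrictive glucose medium | reagent = 1.5 mM nicotinamide | compound = 10 µM single point, 0.25% DMSO | incubation = 48 h compound exposure at 30 °C, humidified | signal = OD615 measurement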
sdo1 growth – restores growth of sdo1-depleted yeast; hit rate 0.21% among 140,000; S. cerevisiae sdo1-depleted JHY4D growth rescue, OD600 30 h; stronger effect = higher value; pdr5 snq2 efflux-pump mutant strain; z-score at 10 µM; AID 817;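 active = z-score above 3 at both the 24 hr and the 30 hr optical density reads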;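 also: z-score against mean and SD of all compound wells on the same plate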
The depositor's hits bear a star.

`O=C(Nc1cccc(C(=O)O)c1)/C(=C/c1ccc([N+](=O)[O-])cc1)NC(=O)c1ccccc1` gave RAM network inh 9.9*.
C=CCN1C(=O)C(Cc2ccc(Br)cc2)S/C1=N\N=C\c1ccco1 (stereo not drawn) was read as Yeast growth inh -68.4, RAM network inh 10.0*, Yeast life ext 7.1 and sdo1 growth -0.66.
COc1ccc(CCNC(=O)Cc2cc(OC)c(OC)cc2Br)cc1OC was read as RAM network inh 2.4.
For COc1ccccc1N1C(=O)CC1(C#N)c1ccc(OCc2ccccc2)cc1 (stereo not drawn) the results were Yeast growth inh -36.2, RAM network inh 7.0, Yeast life ext 12.7 and sdo1 growth -0.56.
CCCCC/C(=N\NC(=O)Nc1ccccc1)c1ccccc1 was read as RAM network inh 9.5*.
`Cc1ccc(C(=O)O)cc1N=Cc1cc(Br)cc(Br)c1O` gave Yeast growth inh 89.6*, RAM network inh 1.1, Yeast life ext 4.1 and sdo1 growth -0.51.
`CC1=Nc2ccccc2/C1=C\c1nc(-c2ccc(F)cc2)oc1O` gave Yeast growth inh -32.0, RAM network inh 8.6*, Yeast life ext -15.3 and sdo1 growth -1.4.
For Nc1ccccc1NC1CCCCC1 the results were RAM network inh 0.9.
Cn1c(-c2ccc(Br)cc2)cnc1NCc1cccnc1 was read as Yeast growth inh -29.3, RAM network inh 1.8, Yeast life ext 42.3* and sdo1 growth 0.09.
For CCOc1ccc2noc3c2c1C(=O)c1ccccc1-3 the results were Yeast growth inh 32.1, RAM network inh -1.1, Yeast life ext -9.8 and sdo1 growth -1.1.
CCOC(=O)N1CCN(c2ccc(C(F)(F)F)cn2)CC1 was read as Yeast growth inh -3.4, RAM network inh 2.0, Yeast life ext -6.9 and sdo1 growth 1.22.
For CCOC(=O)N1CCN(c2cc(NCCC(=O)O)c3c4c(onc24)-c2ccccc2C3=O)CC1 the results were Yeast growth inh -33.1, RAM network inh 9.4*, Yeast life ext 20.4 and sdo1 growth 0.03.
Screening Cc1ccnc(SCc2cc(=O)c(OC(=O)c3ccco3)co2)n1 returned Yeast growth inh -17.9, RAM network inh 0.5, Yeast life ext 42.4* and sdo1 growth 0.1.
Cc1ncc([N+](=O)[O-])n1CCOC(=O)NC(NCc1ccccc1)C(Cl)(Cl)Cl (stereo not drawn) was read as Yeast growth inh -34.7, RAM network inh 0.9, Yeast life ext -17.8 and sdo1 growth 0.33.
CCCC[C@@H]1C[C@H]1[C@@H](NC(=O)c1ccco1)c1ccc(Cl)cc1 was read as Yeast growth inh -33.5, RAM network inh 7.3, Yeast life ext 14.5 and sdo1 growth -1.37.
COc1ccc(NC(=O)COC(=O)c2ccc(O)cc2)c([N+](=O)[O-])c1 was read as RAM network inh 5.2.
Screening CCOc1ccc(-n2c(SCC(=O)c3c(N)n(C)c(=O)n(C)c3=O)nnc2-c2cccnc2)cc1 returned Yeast growth inh -38.5, RAM network inh 9.1*, Yeast life ext 5.5 and sdo1 growth 0.58.
O=C(Nc1cccc(S(=O)(=O)NC2=NCCCCC2)c1)c1cc(-c2ccccc2Cl)nc2ccccc12 was read as Yeast growth inh -48.9, RAM network inh 11.2*, Yeast life ext 0.5 and sdo1 growth -1.06.
COc1ccc(-c2cc(N)n(S(=O)(=O)c3c(F)c(F)c(F)c(F)c3F)n2)cc1OC was read as Yeast growth inh -107.0, RAM network inh 1.9, Yeast life ext 76.9* and sdo1 growth -2.81.
For COc1ccccc1NC(=O)Cn1cnc2sc(C(=O)NCc3ccco3)c(C)c2c1=O the results were Yeast growth inh -19.1, RAM network inh 9.4*, Yeast life ext -23.9 and sdo1 growth -0.64.
Screening CCOC(=O)C1CCCN(C(=O)c2ccc(Cl)c(S(=O)(=O)N3CCCCCC3)c2)C1 (stereo not drawn) returned RAM network inh 0.6.
`CC(C)(C)NC(=O)C(c1ccco1)N(C(=O)Cn1nnc(-c2ccc(F)cc2)n1)c1cccc(F)c1` (stereo not drawn) gave Yeast growth inh -26.3, RAM network inh 9.2*, Yeast life ext -7.2 and sdo1 growth -1.41.
`CC(=O)Nc1ncnc2c1c(-c1ccc(Cl)cc1)nn2C(C)(C)C` gave RAM network inh 8.9*.
`CS(=O)(=O)c1nc(-c2cccs2)cc(C(F)(F)F)n1` gave Yeast growth inh -26.4, RAM network inh -1.7, Yeast life ext 52.5* and sdo1 growth -1.35.
For CC(C)n1nc(C(=O)Oc2cc(Cl)ccc2Cl)c2ccccc2c1=O the results were Yeast growth inh -5.1, RAM network inh 0.6, Yeast life ext 21.4 and sdo1 growth -0.49.
Cc1cc(SCC(=O)c2cccs2)nc2c(C)cccc12 was read as Yeast growth inh -45.5, RAM network inh 8.9*, Yeast life ext -13.0 and sdo1 growth -0.72.
Screening CC(=O)C1=C(c2ccccc2)N(C(C)=O)n2c(C)nnc2S1 returned RAM network inh 0.1.
